Bioassay records deposited in PubChem by The Scripps Research Institute Molecular Screening Center.
Only some compounds are listed: those with a hit (about 1.3% of all), similar ones and a draw of the others.
LYPLA2 counter – LYPLA2 inhibitors, primary screen, counter-screen for PME1 inhibitor project, biochemical, fluorescence polarization, FP-Rh probe ABPP; Acyl-protein thioesterase 2 (Homo sapiens), O95372; recombinant LYPLA2; inhibition, % at 5.9 µM; hit rate 0.38% among 320,000; AID 2177, 2009;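 active = inhibition above the screen-wide mean plus 3 SD, limit set per campaign, cut at about 26% in these data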;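 note: 0% = LYPLA2 with DMSO and 100% = wells lacking LYPLA2 enzyme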
Target sequence (O95372 whole entry, looked up): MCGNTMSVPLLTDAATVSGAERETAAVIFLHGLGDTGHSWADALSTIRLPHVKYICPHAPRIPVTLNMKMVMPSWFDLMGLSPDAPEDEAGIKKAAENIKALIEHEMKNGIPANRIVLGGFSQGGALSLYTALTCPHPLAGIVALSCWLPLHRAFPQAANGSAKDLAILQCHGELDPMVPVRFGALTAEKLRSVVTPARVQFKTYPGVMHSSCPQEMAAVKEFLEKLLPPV
RBBP9 inhibitor – human RBBP9 inhibitors, primary screen, biochemical, fluorescence polarization, FP-Rh probe, HTS | hit rate 0.2% among 220,000 | recombinant RBBP9 | inhibition, % at 7.94 µM | Serine hydrolase RBBP9 (Homo sapiens), O75884;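 active = inhibition above the campaign mean of all tested compounds plus 3 SD, cut at about 14% in these data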;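 note: plate controls were DMSO wells with RBBP9 for no effect and wells lacking RBBP9 protein for full effect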
Target sequence (O75884 whole entry, looked up): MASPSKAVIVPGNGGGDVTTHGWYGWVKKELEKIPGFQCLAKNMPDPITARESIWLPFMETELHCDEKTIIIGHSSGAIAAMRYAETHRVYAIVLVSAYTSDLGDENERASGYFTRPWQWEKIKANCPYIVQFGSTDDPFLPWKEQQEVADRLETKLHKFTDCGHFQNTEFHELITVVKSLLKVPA
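System: RBBP9 protein | Quantity: 2.5 µM RBBP9 dispensing solution, before mixing | Reagent: FP-Rh probe, 375 nM dispensing solution | Timing: Enzyme-compound preincubation 30 min, then probe labeling 45 min, 25 °C | Measured by: Fluorescence polarization | Read-out: % inhibition | Replication: One well per compound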
PAD4 inh – human PAD4 inhibitors, primary screen, biochemical, fluorescence polarization, 1536-well format. recombinant PAD4, RCA probe fluorescence polarization. AID 485272, 2010. Protein-arginine deiminase type-4 (Homo sapiens), Q9UM07. inhibition, % at 6.36 µM. hit rate 0.41% among 330,000;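 active = percent inhibition above a cutoff equal to the mean of all tested compounds plus 3 SD, cut at about 15% in these data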;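 note: 0% = PAD4 with RCA probe and DMSO and 100% = probe without PAD4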
PME-1 primary – PME-1 inhibitors via competitive probe labeling, primary screen, biochemical, fluorescence polarization, FP-Rh probe, HTS; inhibition, % at 5.9 µM; recombinant PME-1; hit rate 0.53% among 320,000;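 active = inhibition above the campaign mean of all compounds plus 3 SD, cut at about 26% in these data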;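 note: competitive labeling of PME-1 active site by serine hydrolase directed probe; 0% = PME-1 with DMSO and 100% = wells lacking PME-1 enzyme; inhibitors block probe labeling so polarization falls and inhibition rises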
LYPLA1 inh – LYPLA1 inhibitors, primary screen, counter-screen for PME1 inhibitor project, biochemical, fluorescence polarization, FP-Rh probe ABPP. hit rate 0.16% among 320,000. inhibition, % at 5.9 µM. recombinant LYPLA1;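 active = inhibition above the mean of all tested compounds plus 3 SD, set per campaign, cut at about 14% in these data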;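 note: inhibitors block serine hydrolase probe labeling of LYPLA1 so polarization falls; 0% = enzyme with DMSO and 100% = wells lacking LYPLA1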
Target sequence (O75608 whole entry, looked up): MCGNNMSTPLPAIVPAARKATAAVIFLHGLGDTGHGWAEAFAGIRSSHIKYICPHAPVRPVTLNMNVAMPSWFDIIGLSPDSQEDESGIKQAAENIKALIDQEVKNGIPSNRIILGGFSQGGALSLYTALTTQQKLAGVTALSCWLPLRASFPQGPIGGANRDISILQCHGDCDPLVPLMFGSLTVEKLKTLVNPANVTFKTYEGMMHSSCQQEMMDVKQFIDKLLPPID
Fam108B inh – mouse Fam108B serine hydrolase inhibitors, primary screen, counter-screen for RBBP9 inhibitor project, biochemical, fluorescence polarization; recombinant Fam108B, FP-Rh probe fluorescence polarization; inhibition, % at 9.51 µM; hit rate 0.33% among 300,000;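 active = inhibition above the screen mean inhibition plus 3 SD, computed separately per campaign, cut at about 18% in these data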;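 note: inhibitors lower polarization as less probe binds the enzyme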
PAD4 confirm – human PAD4 inhibitors, confirmation, biochemical, fluorescence polarization. recombinant PAD4, RCA probe fluorescence polarization. shares compounds with PAD4 inh. inhibition, % at 6.36 µM. hit rate 28% among 1,200;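 active = mean inhibition across replicates above the hit cutoff set by the earlier primary screen, cut at about 15% in these data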;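 note: inhibitors block active-site labeling by the probe so polarization falls; 0% = PAD4 with probe and DMSO and 100% = probe without PAD4 enzyme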
Starred values were filed as active, the others as inactive; . = no result given.

SMILES	LYPLA2 counter	RBBP9 inhibitor	PAD4 inh	PME-1 primary	LYPLA1 inh	Fam108B inh	PAD4 confirm
N=C(N)SCP(=O)(c1ccccc1)c1ccccc1	2.5	-4.7	17.0*	2.6	0.3	1.2	15.3*
CCOc1ccc(C(C)=O)cc1COc1cccnc1[N+](=O)[O-]	-2.4	.	-1.2	-3.6	-6.1	3.5	.
O=C(N/C=C\c1ccccc1)NCc1ccc(Cl)cc1	-15.1	7.2	-4.6	-7.8	-4.5	-4.8	.
Oc1cc(NCCN2CCOCC2)cc2cccnc12	.	.	31.2*	.	.	.	11.7
Cc1ccccc1NC(=O)C1CCN(C(=O)N2CCOc3ccccc32)CC1	1.1	.	-0.4	-1.9	-2.5	-4.0	.
CCN(CC)CCN(C(=O)c1ccc2ncsc2c1)c1nc2cc3c(cc2s1)OCO3	-3.4	.	22.2*	1.4	-4.5	6.4	5.4
CCOc1cc(/C=N/Nc2nnc(C)n2N)ccc1O	8.2	.	49.9*	-1.3	0.9	16.4	0.2
Cc1c(C(=O)N2CCCCC2)c(S(=O)(=O)N2CCN(c3ccc(Cl)cc3)CC2)c(C)n1C	1.3	.	67.9*	3.9	-1.7	-2.0	3.0
Cc1cccc(-n2c(N)c(C(=O)NCCN3CCOCC3)c3nc4ccccc4nc32)c1	6.7	-0.2	16.6*	3.8	-0.1	-0.9	-10.8
COC(=O)c1ccc(C(=O)OC)c(NC(=O)COc2ccccc2OC)c1	2.9	-7.0	15.9*	-1.1	3.4	-1.0	18.1*
COc1ccc(N2C(=O)CSC23C(=O)Nc2ccccc23)cc1 (configuration not stated)	0.1	5.7	15.6*	5.2	-1.4	-5.7	13.6
Cc1ccc(NC2=C(NCCO)C(=O)c3ccccc3C2=O)cc1	-2.8	-1.5	39.6*	9.4	-6.2	1.1	-4.4
COc1ccc(C2=CC(c3ccc(OC)c(OC)c3)NC(=S)N2)cc1 (configuration not stated)	-11.4	1.8	49.0*	-3.8	-5.5	-7.5	55.7*
Cc1sc(NC(=O)c2ccccc2)c(C(c2ccc(Cl)cc2)N2CCN(CCO)CC2)c1C (configuration not stated)	8.8	6.4	17.0*	5.7	1.6	6.8	-0.6
COc1ccc2c(c1)CCCC21NC(=O)N(CC(=O)NCc2cccs2)C1=O (configuration not stated)	.	.	-3.1	.	.	.	.
Cc1ccc2sc(C)[n+](CCCS(=O)(=O)[O-])c2c1	-3.0	-2.7	17.1*	-4.9	-0.8	4.6	-2.3
Cn1c(CN2CCOCC2)nnc1SCC(=O)Nc1ccc2c(c1)OCCO2	10.2	1.1	42.2*	2.0	1.1	6.0	9.8
O=C(CSc1nc(=O)n(CCCN2CCOCC2)c2c1CCCC2)Nc1cccc(F)c1	-2.5	.	0.6	-2.8	-1.4	2.7	.
O=S(=O)(CCSc1ccc(C(F)(F)F)cn1)c1ccc(Cl)cc1	8.1	1.4	3.5	-1.8	2.0	-0.3	.
CC(=O)N1CCCC(N2CCN(c3cccc(C(F)(F)F)c3)CC2)C1 (configuration not stated)	3.6	.	1.8	-6.0	1.1	6.3	.
Cc1ccc(S(=O)(=O)Nc2ccc(-n3c(C)nc4ccccc4c3=O)cc2)cc1	0.6	.	-1.6	7.7	3.7	1.2	.
COc1cccc2cc(C(=O)NCCc3ccccc3)oc12	9.0	.	16.8*	-1.6	5.0	-1.4	13.7
CS(=O)(=O)c1ccc(C(=O)N2CCN(Cc3ccccc3)CC2)cc1	-1.5	-6.0	-13.0	-1.5	2.5	4.3	.
COc1ccccc1NC(=O)c1c(Nc2ccccc2F)sc(C(=O)Nc2cccc(Cl)c2)c1N	-17.5	-27.8	-23.8	-35.4	-18.7	-30.1	.
Cc1n[nH]c(=S)n(/N=C/c2cccs2)c1=O	-6.5	1.8	18.2*	-0.9	-1.6	1.6	4.7
SMILES	LYPLA2 counter	RBBP9 inhibitor	PAD4 inh	PME-1 primary	LYPLA1 inh	Fam108B inh	PAD4 confirm
CCOc1cc(/C=C2/C(=O)N(c3ccccc3)N=C2C)ccc1OC(=O)c1cccs1	0.9	-7.4	53.6*	6.0	-4.8	2.6	2.4
O=C1N(Cc2cccc(Cl)c2)C[C@@H]2C[C@@H](c3c[nH]c4ccccc34)N3CCC[C@@]123	-39.3	-17.1	-99.2	-35.2	-19.5	-41.7	.
CCOC(=O)/C(C#N)=C/C=C1\C=Cc2ccccc2N1CC	1.4	5.0	87.4*	5.5	3.0	9.8	18.6*
CC1CCN(c2ccc(/C=N\Nc3nncn3N)cc2[N+](=O)[O-])CC1	5.3	-11.4	30.5*	10.0	-0.6	4.5	-7.5
CCC(COC)Oc1cc(NCc2ccccc2)c2ncn(C(C)C)c2c1 (configuration not stated)	4.5	.	24.2*	18.4	-0.4	.	-4.8
O=c1c2[nH]c3ccccc3c2ncn1CCC1=CCCCC1	5.9	-0.5	2.5	1.1	2.1	0.8	.
O=C(NN=c1c(=O)c2ccccc2c1=O)c1ccccc1	-0.5	-12.3	44.1*	6.8	0.2	4.1	44.9*
Cn1c(SCC(=O)N/N=C/C=C/c2ccco2)nc2ccccc21	1.9	-0.9	51.7*	4.3	0.8	6.0	2.0
CCOC(=O)C1=C(C)NC(=O)C(C#N)C1c1ccco1 (configuration not stated)	1.6	1.1	18.0*	-6.6	-5.1	-5.1	2.1
CC1CCN(CCCNC(=O)c2ccc3c(=O)n(CCc4ccccc4)c(=O)[nH]c3c2)CC1	-5.1	2.6	-3.7	0.6	-4.7	-3.0	.
Cc1cc(C)n(CC(=O)N2CCCC(N3CCN(c4cccc(C(F)(F)F)c4)CC3)C2)n1 (configuration not stated)	13.1	.	-4.0	1.6	1.6	3.1	.
Cc1cc(OCC(=O)Nc2sc3c(c2C#N)CC(C)(C)NC3(C)C)c(C(C)C)cc1Cl	7.1	.	-9.5	-0.9	1.9	0.0	.
Nn1c(SCc2ccccc2)nc2c(cnn2-c2ccccc2)c1=O	4.0	-7.8	18.4*	-0.4	-0.8	4.5	3.4
Cc1ccnc(Sc2ccc([N+](=O)[O-])cc2[N+](=O)[O-])n1	0.9	-3.4	22.3*	-5.9	-3.3	-1.3	23.6*
O=C(C[n+]1ccc2ccccc2c1)c1cccc2ccccc12	4.6	-7.0	-5.3	-0.4	2.4	3.8	.
Cc1nn(-c2ccccc2)c2c1C(c1ccncc1)C(C#N)=C(N)O2 (configuration not stated)	0.4	-6.8	25.3*	-2.6	-1.2	-0.7	3.2
COc1nc(OC)nc(Oc2ccc([N+](=O)[O-])cc2Cl)n1	0.5	-5.6	2.1	4.4	-3.1	-1.9	.
CCCNS(=O)(=O)c1ccc(CCC(=O)NCc2ccco2)cc1	4.9	-4.3	0.1	0.7	-1.1	0.6	.
COc1cc(/C=N/Nc2nncn2/N=C/c2ccc(O)c(OC)c2)ccc1O	1.4	2.1	43.2*	0.6	1.5	3.3	6.7
COc1ccccc1N1CCN(C(=S)Nc2ccc(S(=O)(=O)N3CCOCC3)cc2)CC1	5.7	-1.5	-3.4	-8.7	0.2	2.4	.
COc1cc(-c2nc(C(=O)NC3CCCCC3)cc3c2[nH]c2ccccc23)cc(OC)c1OC	-25.8	.	15.9*	-19.5	-15.4	-20.3	15.6*
